One block for each compound: values may come before it. Active and inactive are the calls of the source.
What was measured:
Mus musculus [1] = test: Ability to antagonise intraperitoneal dose; inactive (<10% antagonism) at 30 mgjkg is represented as I-30.; type: functional, organism-based
How it was run: (§1)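 Nonfasted male Swiss Webster mice, 18–24 g, ten per dose level and in saline controls. Test compound given ip 30 min before tetrabenazine 32 mg/kg ip; dose expressed as free base. Motor activity and ptosis scored. Control response ≤90% corrected by Abbott's formula.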

Rattus norvegicus [2] = organism: Rattus norvegicus; test: Ability to inhibit the uptake of tritiated dopamine (DA); type: functional
How it was run: (§2)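 Male Wistar rat brain synaptosomes (P2 fraction): hypothalamus for NE, striatum for DA, cerebral cortex for 5-HT. Buffer is Tris- or HEPES-buffered salt medium with glucose, ascorbate and nialamide, pH 7.4 at 37 °C. Preincubated 10 min at 37 °C with compound. Uptake started with [3H]NE 100–300 nM, [3H]DA 50–300 nM or [3H]5-HT 100–200 nM, incubated 3 min (DA) or 6–10 min (NE, 5-HT). Blanks held on ice. Filtered, counted by scintillation.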

Mus musculus [3] = test: Ability to antagonise intraperitoneal dose; inactive (<10% antagonism) at 30 mg/kg is represented as I-30.; type: functional, organism-based; parameters: dose 30 mg/kg; how it was run: as §1
Mus musculus [4] = organism: Mus musculus; test: Gross behavioral effects ascertained in mice; W indicates weak stimulant or depressant activity of little significance.; type: functional, organism-based
How it was run: (§3)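 Male Swiss Webster mice, 18–24 g, three per dose, given ip doses of 1, 3, 10, 30, 100 and 300 mg/kg. Observed for gross behavior and held for 4 days. Scored as weak (W), stimulant (S), depressant (D) or convulsant (C).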

[5] = target: Sodium-dependent serotonin transporter (Rattus norvegicus) (UniProt P31652); test: Ability to inhibit the uptake of [3H]- serotonin(5-HT) 0.1 uM concentration at rat brain synaptosomes; type: functional, subcellular; how it was run: as §2
[6] = target: Norepinephrine transporter (Rattus norvegicus, UniProt Q9WTR4); test: Inhibition of uptake of tritiated norepinephrine (NE) in rat synaptosomes; type: subcellular, Brain
Mus musculus [7] = test: Ability to antagonise intraperitoneal administration; inactive (<10% antagonism) at 30 mgjkg is represented as I-30.; type: functional, organism-based; how it was run: as §1
[8] = target: Norepinephrine transporter (Rattus norvegicus) (UniProt Q9WTR4); test: Ability to inhibit the uptake of [3H]norepinephrine (NE) 0.1 uM concentration at rat brain synaptosomes; type: functional, subcellular; how it was run: as §2
Rattus norvegicus [9] = organism: Rattus norvegicus; test: Ability to inhibit the uptake of tritiated dopamine (DA) 1 uM concentration; type: functional
How it was run: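 Rat brain synaptosomal [3H]dopamine uptake: striatal P2 fraction, test compound at 1.00 μM. Preincubated at 37 °C, then 50–300 nM [3H]DA for 3 min. Blanks on ice. Filtration and scintillation counting; percent inhibition of control uptake.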

Rattus norvegicus [10] = test: Ability to inhibit the uptake of tritiated serotonin(5-HT) at 0.1 mg/kg concentration; type: functional
Mus musculus [11] = organism: Mus musculus; test: Antagonism of tetrabenazine (TBZ)-induced depression measured in mice by motor activity; type: functional; conditions: Mus musculus; read-out: ED50; how it was run: as §1
Mus musculus [12] = test: Ability to antagonise intraperitoneal administration; weakly active (>=10% and <=30% antagonism) at 30 mg/kg is represented as >30; type: functional; conditions: ip; how it was run: as §1
Mus musculus [13] = organism: Mus musculus; test: Gross behavioral effects ascertained in mice; type: functional, organism-based; how it was run: as §3
[14] = target: Adrenergic receptor alpha-1 (Rattus norvegicus) (UniProt P15823+P23944+P43140); test: Binding affinity towards alpha-1 adrenergic receptor at 1.0 uM concentration; type: protein assay
How it was run: (§4)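 Rat brain crude synaptic membranes in 20 mM NaHEPES pH 7.5. Ligands: α1 cortex […] 0.4 nM, nonspecific with (-)-NE 100 μM, 30 min at 25 °C. […] D2 striatum [3H]spiperone 0.05 nM with (+)-butaclamol 1 μM, 45 min at 37 °C. S1 cortex [3H]5-HT 1 nM plus glutathione and MgCl2, with 5-HT 10 μM, 20 min at 37 °C. […] Samples filtered on GF/B and counted.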

Rattus norvegicus [15] = organism: Rattus norvegicus; test: Ability to inhibit the uptake of tritiated norepinephrine (NE) at 0.1 uM concentration; type: functional; how it was run: as §2
[16] = target: Sodium-dependent dopamine transporter (Rattus norvegicus) (UniProt P23977); test: Inhibition of tritiated dopamine (DA) uptake at 0.1 uM concentration; type: functional; how it was run: as §2
Mus musculus [17] = test: Ability to antagonise intraperitoneal 30 mg/kg dose; inactive (<10% antagonism) at 30 mgjkg is represented as I-30.; type: functional, organism-based; parameters: dose 30 mg/kg; how it was run: as §1
[18] = target: Serotonin 2 (5-HT2) receptor (Rattus norvegicus) (UniProt P30994+P08909+P14842); test: Binding affinity towards 5-hydroxytryptamine 2 receptor at 1.0 uM concentration; type: protein assay; how it was run: as §4
[19] = target: Sodium-dependent serotonin transporter (Rattus norvegicus) (UniProt P31652); test: Inhibition of tritiated serotonin(5-HT) uptake at 0.1 uM concentration; type: functional; how it was run: as §2
Mus musculus [20] = organism: Mus musculus; test: Gross behavioral effects ascertained in mice; C indicates overt convulsant; type: functional, organism-based; how it was run: as §3
[21] = target: Sodium-dependent dopamine transporter (Rattus norvegicus, UniProt P23977); test: Inhibition of the uptake of tritiated dopamine (DA) in rat synaptosomes; type: subcellular, Brain
Rattus norvegicus [22] = organism: Rattus norvegicus; test: Ability to inhibit the uptake of tritiated norepinephrine (NE) 0.1 uM concentration; type: functional; how it was run: as §2
[23] = target: Sodium-dependent dopamine transporter (Rattus norvegicus) (UniProt P23977); test: Ability to inhibit the uptake of [3H]dopamine (DA) 0.1 uM concentration at rat brain synaptosomes; type: functional, subcellular; how it was run: as §2
Mus musculus [24] = organism: Mus musculus; test: Gross behavioral effects ascertained in mice; S indicates significant stimulant properties.; type: functional, organism-based; how it was run: as §3
[25] = target: D(1A) dopamine receptor (Rattus norvegicus) (UniProt P18901); test: Binding affinity towards Dopamine receptor D1 at 1.0 uM concentration; how it was run: as §4
[26] = target: Muscarinic acetylcholine receptor (Rattus norvegicus) (UniProt P08482+P08483+P08485+P08911+P10980); test: Binding affinity towards Muscarinic acetylcholine receptor at 10 uM concentration; type: protein assay

Sodium-dependent serotonin transporter (Rattus norvegicus), sequence (P31652 whole entry): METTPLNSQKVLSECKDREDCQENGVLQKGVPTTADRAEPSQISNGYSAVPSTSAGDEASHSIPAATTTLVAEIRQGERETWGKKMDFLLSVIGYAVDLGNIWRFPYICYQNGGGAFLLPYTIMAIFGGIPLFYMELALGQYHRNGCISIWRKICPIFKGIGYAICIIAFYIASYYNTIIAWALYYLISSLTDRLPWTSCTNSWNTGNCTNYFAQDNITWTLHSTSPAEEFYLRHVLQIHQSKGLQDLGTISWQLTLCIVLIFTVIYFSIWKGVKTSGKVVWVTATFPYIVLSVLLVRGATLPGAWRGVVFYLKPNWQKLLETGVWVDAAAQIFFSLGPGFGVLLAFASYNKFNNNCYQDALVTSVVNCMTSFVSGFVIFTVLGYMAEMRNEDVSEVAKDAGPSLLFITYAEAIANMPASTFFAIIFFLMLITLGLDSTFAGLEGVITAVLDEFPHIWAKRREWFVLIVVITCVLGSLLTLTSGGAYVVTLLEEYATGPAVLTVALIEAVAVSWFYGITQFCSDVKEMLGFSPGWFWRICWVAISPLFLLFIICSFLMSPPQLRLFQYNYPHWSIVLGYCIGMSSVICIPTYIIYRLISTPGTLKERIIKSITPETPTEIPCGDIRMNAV
Sodium-dependent dopamine transporter (Rattus norvegicus), sequence (P23977 whole entry): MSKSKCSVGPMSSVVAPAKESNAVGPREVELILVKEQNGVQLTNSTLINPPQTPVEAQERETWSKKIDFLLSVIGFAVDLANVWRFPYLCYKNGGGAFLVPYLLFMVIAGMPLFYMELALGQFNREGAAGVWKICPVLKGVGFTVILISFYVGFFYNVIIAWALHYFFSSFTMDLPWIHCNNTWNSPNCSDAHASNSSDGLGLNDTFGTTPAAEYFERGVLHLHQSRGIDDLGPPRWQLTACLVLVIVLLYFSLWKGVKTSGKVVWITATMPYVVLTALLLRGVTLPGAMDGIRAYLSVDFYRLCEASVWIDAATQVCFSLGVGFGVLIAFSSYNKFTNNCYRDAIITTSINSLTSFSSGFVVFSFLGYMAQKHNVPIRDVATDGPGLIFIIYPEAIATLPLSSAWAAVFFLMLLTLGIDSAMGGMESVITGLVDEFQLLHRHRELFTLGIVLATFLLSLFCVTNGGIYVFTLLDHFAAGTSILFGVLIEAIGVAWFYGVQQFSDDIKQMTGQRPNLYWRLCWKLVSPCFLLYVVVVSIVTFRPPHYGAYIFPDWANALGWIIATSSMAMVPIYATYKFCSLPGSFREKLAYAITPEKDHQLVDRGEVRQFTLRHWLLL
D(1A) dopamine receptor (Rattus norvegicus), sequence (P18901 whole entry): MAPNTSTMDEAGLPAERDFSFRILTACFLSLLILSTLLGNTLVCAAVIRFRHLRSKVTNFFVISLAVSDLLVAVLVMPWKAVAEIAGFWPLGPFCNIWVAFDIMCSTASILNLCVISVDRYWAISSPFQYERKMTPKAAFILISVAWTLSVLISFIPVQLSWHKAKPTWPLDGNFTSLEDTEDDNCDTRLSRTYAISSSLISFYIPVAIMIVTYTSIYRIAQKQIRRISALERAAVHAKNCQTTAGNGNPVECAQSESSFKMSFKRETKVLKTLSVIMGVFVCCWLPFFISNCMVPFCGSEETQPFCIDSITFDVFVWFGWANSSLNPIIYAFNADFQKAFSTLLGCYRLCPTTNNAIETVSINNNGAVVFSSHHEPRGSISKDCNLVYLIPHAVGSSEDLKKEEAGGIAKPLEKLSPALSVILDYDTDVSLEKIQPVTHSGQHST
Serotonin 2 (5-HT2) receptor (Rattus norvegicus), sequence (P08909 whole entry, looked up): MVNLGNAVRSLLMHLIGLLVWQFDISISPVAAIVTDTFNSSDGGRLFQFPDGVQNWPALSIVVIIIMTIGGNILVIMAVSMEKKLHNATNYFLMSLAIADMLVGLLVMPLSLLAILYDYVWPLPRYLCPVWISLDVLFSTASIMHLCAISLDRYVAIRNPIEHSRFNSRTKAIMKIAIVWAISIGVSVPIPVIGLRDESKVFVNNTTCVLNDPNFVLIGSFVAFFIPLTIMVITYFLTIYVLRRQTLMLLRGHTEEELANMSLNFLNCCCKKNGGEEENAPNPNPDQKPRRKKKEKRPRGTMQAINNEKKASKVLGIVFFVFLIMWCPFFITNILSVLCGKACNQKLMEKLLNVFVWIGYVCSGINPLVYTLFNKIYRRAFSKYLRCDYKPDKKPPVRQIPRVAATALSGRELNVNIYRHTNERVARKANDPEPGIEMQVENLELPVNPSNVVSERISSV
Serotonin 2 (5-HT2) receptor (Rattus norvegicus), sequence (P14842 whole entry, looked up): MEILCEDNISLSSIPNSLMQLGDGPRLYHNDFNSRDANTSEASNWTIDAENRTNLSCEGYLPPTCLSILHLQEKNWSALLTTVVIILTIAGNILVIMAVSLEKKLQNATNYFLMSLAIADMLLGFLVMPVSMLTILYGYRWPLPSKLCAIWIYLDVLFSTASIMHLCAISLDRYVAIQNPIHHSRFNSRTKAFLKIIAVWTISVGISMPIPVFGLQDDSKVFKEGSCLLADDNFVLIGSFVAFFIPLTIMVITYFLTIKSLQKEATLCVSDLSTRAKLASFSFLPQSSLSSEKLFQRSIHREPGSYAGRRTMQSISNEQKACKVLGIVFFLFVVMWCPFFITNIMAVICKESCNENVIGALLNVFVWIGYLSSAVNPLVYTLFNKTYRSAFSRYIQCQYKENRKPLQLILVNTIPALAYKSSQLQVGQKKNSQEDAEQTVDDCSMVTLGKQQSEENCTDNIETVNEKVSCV
Serotonin 2 (5-HT2) receptor (Rattus norvegicus), sequence (P30994 whole entry, looked up): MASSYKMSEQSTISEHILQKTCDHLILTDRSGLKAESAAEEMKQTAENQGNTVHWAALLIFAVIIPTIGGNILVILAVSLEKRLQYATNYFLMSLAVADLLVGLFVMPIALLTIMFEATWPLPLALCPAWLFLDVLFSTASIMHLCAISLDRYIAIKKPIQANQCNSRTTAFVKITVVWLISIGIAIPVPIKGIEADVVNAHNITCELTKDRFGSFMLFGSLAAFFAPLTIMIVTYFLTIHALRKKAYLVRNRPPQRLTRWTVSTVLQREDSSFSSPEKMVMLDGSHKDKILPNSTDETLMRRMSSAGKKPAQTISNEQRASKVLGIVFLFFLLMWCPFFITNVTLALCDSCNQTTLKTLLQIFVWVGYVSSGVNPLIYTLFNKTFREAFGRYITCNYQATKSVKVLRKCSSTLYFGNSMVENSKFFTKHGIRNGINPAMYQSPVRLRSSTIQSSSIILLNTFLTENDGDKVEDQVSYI
Sodium-dependent dopamine transporter, sequence (P23977 whole entry): as the sequence (P23977 whole entry) above
Norepinephrine transporter (Rattus norvegicus), sequence (Q9WTR4 as listed by the source): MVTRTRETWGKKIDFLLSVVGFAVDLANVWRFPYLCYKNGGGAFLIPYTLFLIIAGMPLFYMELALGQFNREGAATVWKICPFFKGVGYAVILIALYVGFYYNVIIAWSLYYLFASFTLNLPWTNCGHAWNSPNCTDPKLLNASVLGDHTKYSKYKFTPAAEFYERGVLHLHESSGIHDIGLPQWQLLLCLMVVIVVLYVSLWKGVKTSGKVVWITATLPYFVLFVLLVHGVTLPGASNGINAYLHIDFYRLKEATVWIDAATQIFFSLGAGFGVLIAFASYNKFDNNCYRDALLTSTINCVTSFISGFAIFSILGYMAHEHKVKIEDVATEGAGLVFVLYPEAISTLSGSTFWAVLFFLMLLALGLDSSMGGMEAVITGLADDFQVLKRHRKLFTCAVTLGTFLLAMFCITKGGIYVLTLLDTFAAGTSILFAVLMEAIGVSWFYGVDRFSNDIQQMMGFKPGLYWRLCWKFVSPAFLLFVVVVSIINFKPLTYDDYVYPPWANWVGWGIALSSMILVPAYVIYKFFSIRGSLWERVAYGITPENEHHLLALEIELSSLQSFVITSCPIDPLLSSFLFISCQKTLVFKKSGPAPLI
Norepinephrine transporter, sequence (Q9WTR4 whole entry): as the sequence (Q9WTR4 as listed by the source) above

inhibition [14]: 90%
inhibition [16]: 0%
inhibition [18]: 88%
inhibition [19]: 12%
SMILES: Br.COc1cc([C@@H]2CN3CCC[C@H]3c3ccccc32)cc(OC)c1OC
Inhibition (Rattus norvegicus [15]): 9%
ED50 (Mus musculus [3]): inactive
ED50 (Mus musculus [17]): inactive
behavior (Mus musculus [4]): Partial stimulant

Ki [21]: 355 nM
inhibition [19]: 10%
SMILES: COc1ccc([C@@H]2CN3CCCC3c3cc(OC)c(OC)cc32)cc1OC (some centres not stated)
behavior (Mus musculus [20]): Overt convulsant
Inhibition (Rattus norvegicus [15]): 18%
ED50 (Mus musculus [3]): inactive
ED50 (Mus musculus [17]): inactive

inhibition [25]: 35%
inhibition [26]: 0%
SMILES: c1ccc([C@@H]2CN3CCC[C@@H]3c3ccccc32)cc1 (stereo in doubt; 7b)
behavior (Mus musculus [24]): Stimulant

Further lines, the compound ahead of its results:

SMILES: C[C@@]12CCCCN1C[C@H](c1ccccc1)c1ccccc12
ED50 (Mus musculus [1]): inactive
Ki (Rattus norvegicus [2]): 36.4 nM
ED50 (Mus musculus [3]): inactive
behavior (Mus musculus [4]): Weak
inhibition [5]: 15%
Ki [6]: 10.5 nM

SMILES: c1ccc2c(c1)[C@H](C1CCCCC1)CN1CCC[C@@H]21
ED50 (Mus musculus [7]): inactive
ED50 (Mus musculus [1]): inactive
behavior (Mus musculus [4]): Weak
inhibition [8]: 0%
Inhibition (Rattus norvegicus [9]): 31%
inhibition [5]: 0%

SMILES: Br.c1ccc([C@H]2CN3CCC[C@H]3Cc3ccccc32)cc1
inhibition in vivo at 0.1 mg/kg (Rattus norvegicus [10]): 9%
ED50 (Mus musculus [11]): > 3 mg/kg

SMILES: Br.CS(=O)(=O)c1ccc([C@@H]2CN3CCC[C@@H]3c3ccccc32)cc1
ED50 (Mus musculus [3]): inactive
ED50 at 30 mg/kg (Mus musculus [12]): > 30 mg/kg
behavior (Mus musculus [13]): inactive

SMILES: FC(F)(F)c1cccc([C@@H]2CN3CCC[C@H]3c3cccc(Cl)c32)c1
Ki (Rattus norvegicus [22]): ~100 nM
inhibition [23]: 4%
inhibition [5]: 22%

Reference: ChEMBL document CHEMBL1123812, “Pyrroloisoquinoline antidepressants. 2. In-depth exploration of structure-activity relationships” (J Med Chem, 1987)
